High-throughput results: PubChem, The Scripps Research Institute Molecular Screening Center
Sampled rows, rich in hits. Any-hit rate of the full collection: about 1.8%.
MBD2 inh = blocks human MBD2 binding to methylated DNA | Q9UBB5 | hit rate 0.31% among 370,000 | AID 686964 | inhibition, % at 4.4 µM | TR-FRET, MBD2 binding to methylated oligonucleotide; in the data active means inhibition above about 13%
TDP2 absorb = blocks human TDP2 phosphodiesterase activity; O95551; recombinant TDP2, T5PNP hydrolysis, p-nitrophenol absorbance 415 nm; inhibition, % at 12.8 µM; hit rate 0.34% among 370,000; AID 720702;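 active means inhibition above the mean of all tested compounds plus 3 SD, set per campaign, cut at about 25% in these data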
Target sequence (O95551 whole entry, looked up): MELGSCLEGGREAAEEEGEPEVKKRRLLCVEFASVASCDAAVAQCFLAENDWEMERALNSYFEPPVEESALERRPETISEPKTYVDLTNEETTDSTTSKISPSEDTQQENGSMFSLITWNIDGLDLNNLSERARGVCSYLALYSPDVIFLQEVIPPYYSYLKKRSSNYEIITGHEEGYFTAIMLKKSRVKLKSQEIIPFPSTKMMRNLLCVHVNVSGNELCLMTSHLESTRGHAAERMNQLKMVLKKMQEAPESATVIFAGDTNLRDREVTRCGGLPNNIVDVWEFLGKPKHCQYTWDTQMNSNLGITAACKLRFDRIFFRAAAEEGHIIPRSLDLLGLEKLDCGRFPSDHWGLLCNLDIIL
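System: recombinant human TDP2 / Amount: 120 nM TDP2 per well / Also added: 5 mM T5PNP chromogenic substrate / Doses: 12.8 µM single point, 1% DMSO / Incubation: 2 h at 37 °C / Detection: p-Nitrophenol epi absorbance / Evaluation: % inhibition relative to enzyme-containing and enzyme-free wells / Repeats: singlicate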
UHRF1 MBD2 ctr = blocks human UHRF1 binding to methylated DNA; AID 687016; Q96T88; UHRF1 binding to methylated oligo, TR-FRET; inhibition, % at 4.4 µM; hit rate 0.75% among 370,000; in the data active means inhibition above about 21%;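 further: UHRF1 SRA domain binding a hemimethylated CpG hairpin DNA probe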
LEDGF integ inh = blocks HIV-1 LEDGF/p75-dependent DNA integration; TR-FRET IN-LEDGF/p75 DNA integration, Eu/Cy5; inhibition, % at 3.7 µM; hit rate 0.64% among 370,000; AID 743269;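 active means inhibition above the screen-wide mean plus 3 SD, cut at about 13% in these data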;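 further: signal is the Cy5 over europium emission ratio at 671 and 618 nm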
core dimer inh = blocks dimerization of HCV core protein. inhibition, % at 5 µM. TR-FRET GST/Flag-core106 dimerization, 1536-well. hit rate 0.33% among 300,000;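 active means inhibition above the mean of all tested compounds plus 3 SD, set per screening campaign, cut at about 45% in these data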
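Assay system: GST-tagged and Flag-tagged HCV core protein residues 1-106 / Times: compound-protein-antibody incubation 4 h at 22.5 °C / Signal: time-resolved FRET, ex 340 nm, em 617 and 671 nm / Evaluation: % inhibition based on acceptor/donor emission ratio / Benchmarks: wells lacking GST-core106 and wells with excess unlabelled core106 / Repeats: singlicate, one well per compound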
IN multimer up = activates HIV-1 integrase multimerization in LEDGF counter-screen; shares compounds with LEDGF integ inh; TR-FRET HIV-1 integrase multimerization, biochemical; activation, % at 7.7 µM; hit rate 17% among 2,000; AID 1053131; in the data active means activation above about 8.9%
TR-FRET interf = TR-FRET optical interference, LEDGF/p75 integration counter-screen; shares compounds with LEDGF integ inh; TR-FRET optical interference counterscreen, HIV-1 IN multimerization; inhibition, % at 7.7 µM; 2,000 tested, under 10 active;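 active means inhibition above the mean over all tested compounds plus 3 SD, which no compound reached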
IN-LEDGF confirm = confirmation of HIV-1 LEDGF/p75-dependent integration inhibitors; shares compounds with LEDGF integ inh; TR-FRET LEDGF/p75-dependent HIV-1 integration, biochemical; inhibition, % at 3.7 µM; hit rate 36% among 2,000; AID 1053136; in the data active means inhibition above about 14%
A number is an active result; i = inactive; nt = not tested or not shown.

SMILES	MBD2 inh	TDP2 absorb	UHRF1 MBD2 ctr	LEDGF integ inh	core dimer inh	IN multimer up	TR-FRET interf	IN-LEDGF confirm
CC(=O)Nc1ccc(S(=O)(=O)N2CCN(C(=O)C3COc4ccccc4O3)CC2)cc1 (configuration not stated)	i	i	i	i	i	nt	nt	nt
O=[N+]([O-])c1ccc(CN2CCN(c3ccccc3)CC2)o1	i	i	i	i	i	nt	nt	nt
CCS(=O)(=O)N1CCC(C(=O)Oc2ccccc2OC)CC1	i	i	i	22	i	i	i	i
Cc1nn(-c2ccccc2)c(N2CCCC2)c1/C=N/NC(=O)c1cc2ccccc2cc1O	i	i	i	14	i	i	i	i
C=CCN1[C@@H](C)COc2cccc(N3CCSCC3)c2S1(=O)=O	i	i	i	i	nt	nt	nt	nt
CCOc1ccc(-n2c(SCC(=O)Nc3ccc(S(=O)(=O)Nc4nccs4)cc3)nnc2-c2ccc(C(C)(C)C)cc2)cc1	i	i	i	i	nt	nt	nt	nt
Cc1ccc2occ(/C=N/NC(=O)c3ccccc3O)c(=O)c2c1	i	i	i	17.8	i	i	i	24.1
COc1ccc2[nH]c(=O)c(CN(C(=O)C(C)C)c3ccccc3OC)cc2c1	i	i	i	19	i	i	i	i
O=C1CSC(=S)N1c1ccc(F)cc1	nt	nt	nt	nt	i	nt	nt	nt
CCOC(=O)c1oc2c(C)c(O)ccc2c(=O)c1-c1nncn1-c1ccccc1	i	i	i	i	i	nt	nt	nt
O=C(Cn1cnc([N+](=O)[O-])n1)c1ccc(O)c(O)c1	i	i	i	40	i	9.9	i	22
CC1=CC(C)(C)N2C(=O)C(=Nc3ccc(O)cc3)c3cccc1c32	i	i	i	17	i	19	i	45
O=C(Nc1ccc2ccccc2c1)C1CC2CCC1C2 (configuration not stated)	i	i	i	i	nt	nt	nt	nt
COc1ccc(OC)c(/C=N/NC(=O)CCc2ccc(O)c(O)c2)c1	i	i	i	58	i	i	i	i
Cc1c(NC(=O)c2cccc(NC(=O)Cc3c(F)cccc3Cl)c2)c(=O)n(-c2ccccc2)n1C	i	i	i	i	nt	nt	nt	nt
Cc1ccc(N2C(=O)/C(=C/c3ccco3)SC2=S)cc1	i	i	i	19	i	i	i	i
CCCCOCCCNC(=O)C[C@H]1C[C@@]2(C(=O)OC)C(=C[C@H](C(C)(C)C)O[C@@H]2C)N(Cc2ccc(Cl)cc2Cl)C1=O	i	i	i	20	nt	i	i	i
CCC(CC)C(=O)N(C)c1c(C)nc2c(OCc3ccccc3C)cccn12	i	i	i	i	nt	nt	nt	nt
Cc1ccc(C(=O)N2CCC[C@@H]2C(=O)N2CCC[C@H]2C(=O)NCc2ccccc2)cc1	i	i	i	i	nt	nt	nt	nt
CCCCCCCCN1C(=O)[C@@H](CC(=O)NCc2ccc(OC)c(OC)c2)C[C@@]2(C(=O)OC)C1=C[C@H](COCc1ccccc1)O[C@@H]2C	i	i	i	i	nt	nt	nt	nt
CN(C)c1ccc(N2C(=O)CSC2=S)cc1	i	i	i	21	i	i	i	i
O=C(c1sccc1Cl)N1CCC(n2nnc3ncccc32)CC1	i	i	i	i	nt	nt	nt	nt
CCN(C[C@H]1N[C@@](Cc2ccccc2)(C(=O)OC)[C@H]2C(=O)N(Cc3ccccc3)C(=O)[C@@H]12)S(=O)(=O)c1ccc(C(F)(F)F)cc1	i	i	i	25	nt	i	i	i
O=C(CC1Sc2ccccc2NC1=O)NCc1cccc(Cl)c1 (configuration not stated)	i	i	i	i	i	nt	nt	nt
Cc1ccc(C)n1-c1sc2c(c1C(=O)O)CCCC2	i	i	46	25	i	i	i	25
SMILES	MBD2 inh	TDP2 absorb	UHRF1 MBD2 ctr	LEDGF integ inh	core dimer inh	IN multimer up	TR-FRET interf	IN-LEDGF confirm
O=C(Nc1ccc2c(c1)OCO2)OC1CCC12CCCCC2 (configuration not stated)	i	i	i	i	nt	nt	nt	nt
Brc1ccc(-c2nn3c(-c4ccco4)nnc3s2)o1	i	i	22	15	i	9.3	i	30
O=C(Nc1ccc(-n2nncc2-c2ccco2)cc1)c1cccc(F)c1	i	i	i	i	i	nt	nt	nt
CN(C(=O)C1CCN(c2cncnc2)CC1)C1CCCCC1	i	i	i	i	nt	nt	nt	nt
Cc1nc(NCCCn2ccnc2)c2ccccc2n1	i	i	i	71.2	i	i	i	i
O=C1c2cc(O)c(O)cc2S(=O)(=O)C1c1ccccc1 (configuration not stated)	i	i	27	23	i	i	i	i
COc1ccc(C(=O)NCC(=O)OCc2ccc(Br)cc2)cc1	i	i	i	i	i	nt	nt	nt
CC(=C1N=C(c2ccccc2)OC1=O)c1cccs1	i	i	i	19	nt	i	i	i
COc1ccc(OC)c(/C=N/NC(=O)CCc2c(C)n[nH]c2C)c1	i	i	i	i	i	nt	nt	nt
O=C(NCc1cccc(C(F)(F)F)c1)O[C@H]1CC[C@@]23CCCN2C(=O)CCC[C@H]3C1	i	i	i	i	nt	nt	nt	nt
Cc1ccc(-c2cc(-c3nnc(SCC(=O)Nc4nccs4)n3N)[nH]n2)cc1	i	i	i	i	nt	nt	nt	nt
COc1c(NC=O)c2c(c([N+](=O)[O-])c1OC)C(=O)OC2	i	i	i	14	nt	i	i	i
O=C1c2ccccc2NC(c2ccccc2)N1CCCN1CCOCC1 (configuration not stated)	i	i	i	i	i	nt	nt	nt
CC(=O)Nc1sc2c(c1C(N)=O)CCCC2	i	i	i	i	i	nt	nt	nt
CN(C)C=Nc1nc2c(Br)ccc(Br)c2cc1C(=O)NCC(C)(C)C	i	i	i	i	nt	nt	nt	nt
COc1ccc(S(=O)(=O)N2CCOCC2)cc1NC(=O)CSc1n[nH]c(=O)n1C1CC1	i	i	i	71	i	i	i	i
C[C@H]1[C@@H](NC(=O)C(c2ccccc2)c2ccccc2)CC[C@@]23CCCN2C(=O)CCC[C@@H]13	i	i	i	i	nt	nt	nt	nt
Cc1ccc(-c2cc(C(=O)O)c3cc(Br)ccc3n2)o1	i	i	i	13.8	i	15.8	i	i
CCN(CC)C(=O)CC[C@@H]1CC[C@]2(CCCN(C(=O)c3ccno3)C2)O1	i	i	i	i	nt	nt	nt	nt
COc1ccc(CNC(=O)CSc2nnc3c(n2)[nH]c2ccc(OC)cc23)cc1	i	i	i	i	i	nt	nt	nt
CCn1c(SCC(=O)OCc2ccccc2)nnc1-c1ccco1	i	i	i	19	i	i	i	i
